Measured values from ChEMBL document CHEMBL1914328, “Thiosemicarbazones derived from 1-indanones as new anti-Trypanosoma cruzi agents” (Bioorg Med Chem, 2011).

Columns and labels:
[1] = Selectivity index, ratio of growth inhibition of Trypanosoma cruzi Tulahuen 2 epimastigotes at 25 uM to hemolysis of human erythrocytes at 25 uM
How it was run: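 This is a ratio of two values. One is the % epimastigote growth inhibition (A590, day 5 versus day 0, against a DMSO control). The other is the % erythrocyte lysis (A405 after 24 h at 37 °C, relative to water lysis). Both are measured at the same compound concentration.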

[2] = Toxicity in human erythrocytes assessed as hemolysis at 25 uM after 24 hrs by spectrophotometry; assay type: cell-based, Erythrocyte; settings: read-out: Activity
How it was run: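 Citrated human blood was washed repeatedly in ice-cold PBS and made into a 2% w/v suspension. It was mixed 1:1 with compound in PBS and incubated 24 h at 37 °C. Supernatant hemoglobin was read at 405 nm. Percent hemolysis = (A at 24 h − A at 0 h) / water-lysis A × 100. Water gave 100% lysis, PBS served as negative control. Run in quintuplicate.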

[3] = test system: Trypanosoma cruzi; test: Antitrypanosomal activity against Trypanosoma cruzi Tulahuen 2 epimastigotes assessed as inhibition of parasite growth after 5 days by spectrophotometric analysis; assay type: functional, organism-based; settings: Tulahuen 2, 120 h
How it was run: (§1)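 Tulahuen 2 epimastigotes were grown in BHI-Tryptose with 5% fetal calf serum at 28 °C, harvested in late log phase and seeded at 2 × 10^6/mL. Compound came from DMSO stock (final DMSO ≤1%, vehicle control). A590 was read at day 0 and day 5, and % inhibition was taken against the control. IC50 was the concentration halving control absorbance. Values are the mean of three experiments.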

[4] = test system: Trypanosoma cruzi; test: Antitrypanosomal activity against Trypanosoma cruzi Tulahuen 2 epimastigotes assessed as inhibition of parasite growth at 25 uM after 5 days by spectrophotometric analysis; assay type: functional; settings: Tulahuen 2, 120 h, read-out: GI; how it was run: as §1
[5] = molecular target: Cruzipain (Trypanosoma cruzi) (UniProt P25779); test: Inhibition of Trypanosoma cruzi cruzipain using Z-Phe-Arg-AMC as substrate at 100 uM preincubated for 5 mins before substrate addition measured after 10 mins by spectrofluorometry
Chain of Cruzipain (Trypanosoma cruzi) (P25779 123-467 limits assumed): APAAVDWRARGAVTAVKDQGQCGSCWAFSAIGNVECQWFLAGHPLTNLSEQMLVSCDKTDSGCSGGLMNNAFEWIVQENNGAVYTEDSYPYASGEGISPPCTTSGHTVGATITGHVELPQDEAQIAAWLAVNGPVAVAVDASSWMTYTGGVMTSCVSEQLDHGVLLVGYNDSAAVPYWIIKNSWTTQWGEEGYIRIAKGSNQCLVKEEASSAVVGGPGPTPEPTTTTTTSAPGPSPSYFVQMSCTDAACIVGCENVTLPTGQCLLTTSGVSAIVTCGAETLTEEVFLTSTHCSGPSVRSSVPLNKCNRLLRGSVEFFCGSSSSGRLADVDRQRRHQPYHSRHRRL
How it was run: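 Cruzipain was preincubated 5 min at room temperature with compound in 50 mM PBS pH 7.3 or acetate buffer pH 5.3 containing 5 mM DTT. Z-Phe-Arg-AMC was then added. Fluorescence (ex 380/em 460 nm) was followed 10 min at room temperature. Final DMSO was ≤10%, the solvent-only control was used, and a reference thiosemicarbazone inhibitor was included. Values are means of at least three experiments.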

| IC50 [3] | inhibition [5] | SMILES | Ratio [1] | hemolysis at 24 h, 25 µM [2] | inhibition of growth at 25 µM [4] |
| --- | --- | --- | --- | --- | --- |
| 6.2 µM | 9.8% | COc1cccc2c1CC/C2=N\NC(N)=S | 84.2 | 1% | 84.2% |
| 5.9 µM | – | Cc1ccc(NC(=S)N/N=C2\CCc3ccccc32)cc1 | 47.5 | 1.6% | 76% |
| – | – | CC1CS(=O)(=O)CCN1/N=C/c1ccc([N+](=O)[O-])o1 (centres undefined) [NIFURTIMOX] | – | – | 100% |
| 1 µM | 67% | COc1cc2c(cc1OC)/C(=N/NC(=S)Nc1ccc(Cl)cc1)CC2 | 770 | 0.1% | 77% |
| > 50 µM | 24% | NC(=S)N/N=C1\CCc2ccc([N+](=O)[O-])cc21 | 310 | 0.1% | 3.1% |
| 1.8 µM | 61% | COc1ccc2c(c1OC)CC/C2=N\NC(N)=S | 989 | 0.1% | 98.9% |
| 0.152 µM | – | C[C@@H]1[C@H](O)[C@@H](C)/C=C/C=C/C=C/C=C/C=C/C=C/C=C/[C@H](O[C@@H]2O[C@H](C)[C@@H](O)[C@H](N)[C@@H]2O)C[C@@H]2O[C@](O)(C[C@@H](O)C[C@@H](O)[C@H](O)CC[C@@H](O)C[C@@H](O)CC(=O)O[C@H]1C)C[C@H](O)[C@H]2C(=O)O [AMPHOTERICIN B] | 1 | 100% | 100% |
| 7.8 µM | – | Cc1cc2c(c(C)c1Cl)CC/C2=N\NC(N)=S | 837 | 0.1% | 83.7% |
| 7.5 µM | – | COc1ccc2c(c1)CC/C2=N\NC(N)=S | 115.1 | 0.8% | 92.1% |
| 2.3 µM | – | NC(=S)N/N=C1\CCc2cc(Br)ccc21 | 41.2 | 2.4% | 98.8% |
| 3.6 µM | – | Cc1ccc2c(c1)CC/C2=N\NC(N)=S | 200 | 0.5% | 100% |
| 7.5 µM | 0% | COc1ccc2c(c1)/C(=N/NC(N)=S)CC2 | 13.3 | 7.5% | 100% |
| > 50 µM | 1.7% | COc1cc2c(cc1OC)/C(=N/NC(N)=S)CC2 | 190 | 0.1% | 19% |
| 7.7 µM | – | S=C(N/N=C1\CCc2ccccc21)Nc1ccccc1 | 25.8 | 2.7% | 69.6% |
| 8.3 µM | – | NC(=S)N/N=C1\CCc2cc(F)ccc21 | 421 | 0.2% | 84.2% |
| 25 µM | – | Cc1cc(Br)c(C)c2c1/C(=N/NC(N)=S)CC2 | 21.2 | 2.4% | 51% |
| 4.3 µM | – | Cc1cc(C)c2c(c1)CC/C2=N\NC(N)=S | 665 | 0.1% | 66.5% |
| > 50 µM | – | NC(=S)N/N=C1\CCc2c1cccc2[N+](=O)[O-] | 4.9 | 4.5% | 22% |
| 4 µM | – | Cc1cccc2c1CC/C2=N\NC(N)=S | 985 | 0.1% | 98.5% |
| 25 µM | – | S=C(N/N=C1\CCc2ccccc21)Nc1ccc(Cl)cc1 | 508 | 0.1% | 50.8% |
| > 50 µM | – | Cc1cc2c(c(C)c1Cl)/C(=N/NC(N)=S)CC2 | 5.1 | 2.8% | 14.4% |
| – | 100% | CC/C(=N\N=C(\N)S)c1cccc(Br)c1 | – | – | – |
| 5.7 µM | – | Cc1cc(C)c2c(c1Br)CC/C2=N\NC(N)=S | 12.9 | 7.7% | 100% |
| 1 µM | 0% | COc1cc2c(cc1OC)/C(=N/NC(=S)Nc1ccccc1)CC2 | 168.8 | 0.4% | 67.5% |
| 18.6 µM | – | NC(=S)N/N=C1\CCc2ccccc21 | 404 | 0.2% | 80.8% |
| 3 µM | – | COc1cc2c(cc1OC)/C(=N/NC(=S)Nc1ccc(C)cc1)CC2 | 18.5 | 4.2% | 77.7% |
| > 50 µM | – | NC(=S)N/N=C1\CCc2cc(Cl)ccc21 | 170 | 0.1% | 1.7% |
